ChEMBL document CHEMBL2057138, “Design and synthesis of marine fungal phthalide derivatives as PPAR-γ agonists” (Bioorg Med Chem, 2012)
The source made the active and inactive calls. The rule behind the calls is not given here.

Target: T1, Peroxisome proliferator-activated receptor gamma (Homo sapiens) (UniProt P37231)
T1 sequence (whole entry): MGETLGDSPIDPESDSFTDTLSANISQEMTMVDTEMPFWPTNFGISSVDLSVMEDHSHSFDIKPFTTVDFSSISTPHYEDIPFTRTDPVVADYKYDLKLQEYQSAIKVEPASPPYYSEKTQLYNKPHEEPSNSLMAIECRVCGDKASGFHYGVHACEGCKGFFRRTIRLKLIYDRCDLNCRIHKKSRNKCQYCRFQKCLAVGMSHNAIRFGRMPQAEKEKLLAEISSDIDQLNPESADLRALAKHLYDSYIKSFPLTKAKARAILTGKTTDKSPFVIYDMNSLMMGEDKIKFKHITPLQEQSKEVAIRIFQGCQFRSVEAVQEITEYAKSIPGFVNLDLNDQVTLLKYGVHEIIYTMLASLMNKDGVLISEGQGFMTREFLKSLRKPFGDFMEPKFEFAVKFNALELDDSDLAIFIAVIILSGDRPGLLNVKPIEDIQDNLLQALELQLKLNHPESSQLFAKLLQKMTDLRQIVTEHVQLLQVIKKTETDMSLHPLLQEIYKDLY
Assay: Binding affinity to GST-tagged PPARgamma LBD at 50 uM after 4 hrs by TR-FRET competitive binding assay
Procedure, shortened: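 LanthaScreen TR-FRET competitive binding. Mix of 0.5 nM GST-tagged PPAR-γ LBD, 5 nM terbium anti-GST antibody and 5 nM Fluormone Pan-PPAR Green tracer, with compound at 50 µM and DMSO solvent control. Incubated 4 h in the dark. Read as the 520/495 nm emission ratio (counting 0.1 s, integration 20 µs). Mean + s.d., n = 3.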

| Activity | SMILES |
| --- | --- |
| inactive | O=C1OC(=O)c2c1cccc2[N+](=O)[O-] |
| inactive | CCCCCCCCC1(OCc2ccccc2)OC(=O)c2c(OCc3ccccc3)cccc21 (stereo not given) |
| Active | CCCCCCCCOC(=O)c1cccc(O)c1C(=O)O |
| inactive | CCCCCCCCC1(CCCCCCCC)OC(=O)c2cccc(O)c21 |
| Active | CCCCCCCCC1OC(=O)c2cccc(O)c21 (stereo not given) |
| inactive | CCCCCCCCC1(OC)OC(=O)c2c(OCc3ccccc3)cccc21 (stereo not given) |
| inactive | CCCCCCCCC1(O)OC(=O)c2c(O)cccc21 (stereo not given) |
| inactive | CCCCCCCCC1OC(=O)c2c(OC)cccc21 (stereo not given) |
| Active | O=C1OC(=O)c2c(O)cccc21 |
| Active | CCCCCCCCC1OC(=O)c2c(O)cccc21 (racemic) |

Further lines, the compound ahead of its results:

| SMILES | Activity |
| --- | --- |
| CCCCCCCCCC(=O)Oc1cccc2c1C(=O)OC2=O | inactive |
| CCCCCCCCC1(CCCCCCCC)OC(=O)c2c(O)cccc21 | inactive |
| O=C1OC(=O)c2ccccc21 | inactive |
| CCCCCCCCOC(=O)c1cccc([N+](=O)[O-])c1C(=O)O | Active |
| CN(CCOc1ccc(CC2SC(=O)NC2=O)cc1)c1ccccn1 (stereo not given) | Active |
| CCCCCCCCC1(O)OC(=O)c2cccc(O)c21 (stereo not given) | inactive |
| CCCCCCCCC1(O)OC(=O)c2c(OCc3ccccc3)cccc21 (stereo not given) | inactive |

Target: Peroxisome proliferator-activated receptor gamma (Homo sapiens) (UniProt P37231)
Assay: Agonist activity at PPARgamma in rat Ac2F cells assessed as luciferase activity after 6 hrs by reporter gene assay

| Activity | SMILES |
| --- | --- |
| Dose-dependent effect | CCCCCCCCC1OC(=O)c2c(O)cccc21 (racemic) |

Target: Peroxisome proliferator-activated receptor gamma (Homo sapiens) (UniProt P37231)
Assay: Agonist activity at PPARgamma in rat Ac2F cells assessed as luciferase activity at 0.1 to 10 uM after 6 hrs by reporter gene assay

| Activity | SMILES |
| --- | --- |
| Active | CCCCCCCCC1OC(=O)c2cccc(O)c21 (stereo not given) |
| Active | CCCCCCCCC1OC(=O)c2c(O)cccc21 (racemic) |
